Screening results from PubChem.
RORA inh: RORA (human) inhibition. P35398. CHO-K1 Gal4-RORA LBD luciferase reporter, luminescence. inhibition, % at 10 µM. 65,000 compounds, 0.43% hits. AID 561;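 active = inhibition above the mean of all tested compounds plus 3 SD, cut at about 52% in these data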
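test system = CHO-K1 Gal4-RORA LBD luciferase reporter cells | dosing = 10 µM single point | times = 20 h compound treatment, 37 °C | signal = luciferase luminescence | read-out = % inhibition of basal luciferase versus +RORA/-RORA DMSO controls | benchmarks = mock-transfected cells as 100%, +RORA DMSO cells as 0% | replicates = tested once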
A number is an active result; n = inactive. This is one part of a sample in which hits are shown more often than they occur.

SMILES	RORA inh
Cc1cccc(C)c1NC1=NCCCS1	n
CCOC(=O)N(CC)c1ccc(C(O)(C(=O)OC)C(F)(F)F)cc1 (stereo unspecified)	n
O=C(CN1C2CCC1CC(O)(c1cccnc1)C2)Nc1ccc2c(c1)OCO2 (stereo unspecified)	n
Cn1ncnc2c(=O)n(C)c(=O)nc1-2	98
Cc1ccc(Cl)cc1-n1c(O)c(C=NCCCN2CCOCC2)c(=O)[nH]c1=O	n
COCCOC(=O)C1=C(N)Oc2c(c(=O)oc3ccccc23)C1c1ccncc1 (stereo unspecified)	n
O=C1NC(=O)C(CCc2ccncc2)(C2CCCCC2)C(=O)N1	n
Cc1ccccc1-n1c(O)c(C=Nc2ccc(N(C)C)cc2)c(=O)[nH]c1=O	n
CN1CCN(CCC(C#N)(c2ccccc2)c2ccccc2)CC1	n
C[C@@]1(CO)[C@H](O)CC[C@@]2(C)[C@H]1CC[C@H]1C[C@@H]3C[C@@]12CC[C@]3(O)CO	82
